Mdm2 MdmX PPI: human Mdm2/MdmX binding inhibition; SaOS-2 split-luciferase Mdm2/MdmX complementation, luminescence; inhibition, % at 8 µM; actives 3% (n = 330,000); AID 485346;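 active means inhibition of at least 50% at 8 µM in the primary screen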
Target sequence (O15151 whole entry, looked up): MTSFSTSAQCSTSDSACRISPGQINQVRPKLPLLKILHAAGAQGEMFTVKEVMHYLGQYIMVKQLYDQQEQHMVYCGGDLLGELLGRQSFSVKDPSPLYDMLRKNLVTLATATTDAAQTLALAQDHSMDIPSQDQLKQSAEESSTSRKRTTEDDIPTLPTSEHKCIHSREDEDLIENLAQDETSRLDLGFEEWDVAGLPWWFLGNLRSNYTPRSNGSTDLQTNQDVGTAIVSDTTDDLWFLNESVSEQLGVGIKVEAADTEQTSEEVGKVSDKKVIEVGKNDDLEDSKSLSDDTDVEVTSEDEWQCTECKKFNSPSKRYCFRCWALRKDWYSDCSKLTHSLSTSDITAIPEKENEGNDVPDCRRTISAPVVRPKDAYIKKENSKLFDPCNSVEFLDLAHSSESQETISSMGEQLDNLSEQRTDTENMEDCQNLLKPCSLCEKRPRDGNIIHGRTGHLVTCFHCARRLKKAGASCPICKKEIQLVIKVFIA
Target sequence (Q00987 whole entry, looked up): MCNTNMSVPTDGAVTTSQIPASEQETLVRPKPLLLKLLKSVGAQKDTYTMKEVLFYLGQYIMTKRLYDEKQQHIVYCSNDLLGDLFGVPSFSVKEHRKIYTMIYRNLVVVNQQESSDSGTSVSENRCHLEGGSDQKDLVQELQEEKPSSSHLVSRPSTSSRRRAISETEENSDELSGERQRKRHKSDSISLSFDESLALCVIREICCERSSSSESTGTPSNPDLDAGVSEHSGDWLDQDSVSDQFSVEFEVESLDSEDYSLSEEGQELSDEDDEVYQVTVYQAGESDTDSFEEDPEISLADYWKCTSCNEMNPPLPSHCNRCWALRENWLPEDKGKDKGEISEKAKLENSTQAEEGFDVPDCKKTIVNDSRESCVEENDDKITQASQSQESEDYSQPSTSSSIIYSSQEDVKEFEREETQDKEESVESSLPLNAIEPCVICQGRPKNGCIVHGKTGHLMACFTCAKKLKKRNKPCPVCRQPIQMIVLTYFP
UPR CHOP act: activators of apoptotic arm of unfolded protein response (CHOP); CHO-CHOP luciferase reporter, UPR activation, luminescence; percent of tunicamycin response over DMSO baseline; activation, % at 10 µM; actives 0.34% (n = 330,000);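 active means at 10 µM dose, activation of 40% or more, normalized to positive control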
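System: CHO-CHOP luciferase reporter cell line; amount: 500 cells/well; buffer or medium: F12 medium containing 10% fetal bovine serum; incubation: 6 h compound exposure at 37 °C after overnight seeding; measured by: luciferase luminescence after 10 min with Steady-Glo reagent; evaluation: % reporter activation, DMSO baseline versus tunicamycin full activation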
UPR XBP1 act: activators of adaptive arm of unfolded protein response (XBP1); activation, % at 20 µM; AID 463104; actives 0.33% (n = 330,000); CHO-XBP1 luciferase reporter, IRE1-XBP1 UPR activation, luminescence; percent of tunicamycin response, DMSO as zero;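 active means versus positive control, 20 µM dose yields 30% or more activation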
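Test system: CHO-XBP1 luciferase reporter cells | Buffer or medium: Serum-containing F12 medium, 10% FBS | Schedule: 6 h compound exposure at 37 °C, 5% CO2 | Detection: Steady-Glo luciferase glow luminescence, 10 min after reagent addition | Read-out basis: Activation, % of tunicamycin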
Beta apoptosis: beta cell apoptosis inhibition; actives 0.8% (n = 300,000); INS-1E cytokine-induced death, ATP luminescence, 48 h; percent of positive-control rescue, neutral wells zero; protection from apoptosis, % (concentration not given with the values);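 active means Every replicate reaches about 75%, or at least half do and their mean reaches it too, limit read from the data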;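 further: higher means more ATP so stronger rescue from cytokine killing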
CSC inhib: blocks cancer stem cells. cancer stem cell-like cells viability, luminescence. inhibition, % at 7.5 µM. actives 1.1% (n = 300,000). AID 2717; in the data active means inhibition above about 75%; tested in HMLE shEcad cells
SKKanGAS inh: blocks kanamycin growth of S. pyogenes SKKanGAS strain; inhibition, % at 7.5 µM; BacTiter-Glo, 6 h; actives 1.3% (n = 300,000);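 active means mean replicate score, as percent of positive control median, at least 50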;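 further: strain carries kanamycin resistance gene driven by streptokinase promoter and grows in 40 µg/ml kanamycin; loss of luminescence reflects streptokinase promoter inhibition or plain growth inhibition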
Hits are given with their value. Most compounds without a hit are left out; they make up all but 4.8% or so of the library.

Results for CCOc1ccc(S(=O)(=O)N2CCN(C(=O)c3ccc(C)c(S(=O)(=O)N4CCOCC4)c3)CC2)cc1 ?
Mdm2 MdmX PPI: inactive; UPR CHOP act: inactive; UPR XBP1 act: inactive; Beta apoptosis: inactive; CSC inhib: inactive

How did COc1ccc(O)c(-c2cc(-c3ccccc3Cl)[nH]n2)c1 do in these assays?
Mdm2 MdmX PPI: inactive; UPR CHOP act: inactive; UPR XBP1 act: inactive; SKKanGAS inh: 59

How did COc1ccc([C@@H]2[C@@H]3C(=O)N(C(C)(C)C)C(=O)[C@@H]3[C@]3(Cc4ccccc4)C(=O)N(c4ccc(OC)cc4)C(=O)N23)cc1 do in these assays?
Mdm2 MdmX PPI: inactive; UPR CHOP act: inactive; UPR XBP1 act: inactive; Beta apoptosis: inactive; CSC inhib: inactive; SKKanGAS inh: inactive

Results for Cc1cc(C)cc(NC(=O)COC(=O)CC2CCCC2)c1 ?
Mdm2 MdmX PPI: inactive; UPR CHOP act: inactive; UPR XBP1 act: inactive; Beta apoptosis: inactive; CSC inhib: inactive

What do the screens show for `CCn1c2ccccc2c2cc(NC(=O)c3cccc([N+](=O)[O-])c3)ccc21`?
Mdm2 MdmX PPI: inactive; UPR CHOP act: inactive; UPR XBP1 act: inactive; Beta apoptosis: inactive; CSC inhib: 88; SKKanGAS inh: inactive

Results for COc1ccccc1N1CCN(S(=O)(=O)CCNC(=O)c2cccc(F)c2)CC1 ?
Mdm2 MdmX PPI: inactive; UPR CHOP act: inactive; UPR XBP1 act: inactive; Beta apoptosis: inactive; CSC inhib: inactive; SKKanGAS inh: inactive

What do the screens show for `Cc1ccc(S(=O)(=O)N2CCN(C(=O)c3ccccc3Cc3ccccc3)CC2)c(C)c1`?
Mdm2 MdmX PPI: inactive; UPR CHOP act: inactive; UPR XBP1 act: inactive; Beta apoptosis: inactive; CSC inhib: inactive; SKKanGAS inh: inactive

How did C/C(NC(=O)c1cccc(F)c1)=C1/C(=O)C[C@@H]2[C@H]1C2(C)C do in these assays?
Mdm2 MdmX PPI: inactive; UPR CHOP act: inactive; UPR XBP1 act: inactive; Beta apoptosis: inactive; CSC inhib: 92; SKKanGAS inh: inactive

Results for Cc1cccn2c(=O)c(C=O)c(NCc3ccccc3)nc12 ?
Mdm2 MdmX PPI: inactive; UPR CHOP act: inactive; UPR XBP1 act: inactive; Beta apoptosis: inactive; CSC inhib: inactive; SKKanGAS inh: inactive

Results for COc1ccc(C(c2c(O)ccc3ccccc23)N2CCOCC2)c(OC)c1 (stereo not given) ?
Mdm2 MdmX PPI: inactive; UPR CHOP act: inactive; UPR XBP1 act: inactive; Beta apoptosis: inactive; CSC inhib: 101; SKKanGAS inh: inactive

How did COc1cccc(Nc2nc(-c3cccs3)nc3ccccc23)c1 do in these assays?
Mdm2 MdmX PPI: inactive; UPR CHOP act: inactive; UPR XBP1 act: inactive; Beta apoptosis: inactive; CSC inhib: 89; SKKanGAS inh: inactive

How did O=C(Oc1ccc(NC2=C(Cl)C(=O)c3ccccc3C2=O)cc1)c1ccc([N+](=O)[O-])cc1 do in these assays?
SKKanGAS inh: 54

Results for N#Cc1ccccc1S(=O)(=O)N1CCN(C(=O)C2CCCC2)CC1 ?
Mdm2 MdmX PPI: inactive; UPR CHOP act: inactive; UPR XBP1 act: inactive; Beta apoptosis: inactive; CSC inhib: inactive; SKKanGAS inh: inactive

Results for CCOc1ccc(C(=O)CCC(=O)N(CC)CC(=O)NCc2ccc(Cl)cc2)cc1 ?
Mdm2 MdmX PPI: inactive; UPR CHOP act: inactive; UPR XBP1 act: inactive; Beta apoptosis: inactive; CSC inhib: inactive; SKKanGAS inh: inactive

Results for C[C@H]1CN([C@@H](C)CO)C(=O)c2cc(NC(=O)Cc3ccccc3)ccc2O[C@H]1CN(C)Cc1ccccc1 ?
Mdm2 MdmX PPI: inactive; UPR CHOP act: inactive; UPR XBP1 act: inactive; Beta apoptosis: inactive; CSC inhib: inactive

What do the screens show for `CC(C)Oc1cccc(C(=O)NC(=S)Nc2ccccc2N2CCOCC2)c1`?
Mdm2 MdmX PPI: inactive; UPR CHOP act: inactive; UPR XBP1 act: inactive; Beta apoptosis: inactive; CSC inhib: 121; SKKanGAS inh: inactive

Results for CC1=NN(c2ccc([N+](=O)[O-])cc2)C(=O)/C1=C\N(C)C ?
Mdm2 MdmX PPI: inactive; UPR CHOP act: inactive; UPR XBP1 act: inactive; Beta apoptosis: inactive; CSC inhib: inactive; SKKanGAS inh: 56

How did CCCCN(C)CCNC(=O)c1cc2c(-c3cccc(OC)c3)nn(C)c2s1 do in these assays?
Mdm2 MdmX PPI: inactive; UPR CHOP act: inactive; UPR XBP1 act: inactive; Beta apoptosis: inactive; CSC inhib: inactive; SKKanGAS inh: inactive

How did COC(CNC(=O)CCc1c(C)nc2c(-c3ccccc3)c(C)nn2c1C)OC do in these assays?
Mdm2 MdmX PPI: inactive; UPR CHOP act: inactive; UPR XBP1 act: inactive; Beta apoptosis: inactive; CSC inhib: inactive; SKKanGAS inh: inactive

How did CCOC(=O)c1c(NC(=O)CN2CCN(C)CC2)sc(C(=O)Nc2ccccc2)c1C do in these assays?
Mdm2 MdmX PPI: inactive; UPR CHOP act: inactive; UPR XBP1 act: inactive; Beta apoptosis: inactive; CSC inhib: 79; SKKanGAS inh: inactive
